Data on three molecules can be found in publication PMC3174326 (Journal of medicinal chemistry, 2011).

Where a SMILES comes first, the peptide text is derived from it. The star is where a group is joined. X1 = O=C(NCCCN*)c1ccc(-c2n[nH]c3ccccc23)cc1 A value given as a limit tells only on which side of the number the result lay.

One may read the IC50 as the concentration that inhibits the measured activity by half.

One experiment deals with JNK1 (Homo sapiens, UniProt P45983). The format is biochemical. The note with it: for IC50: read-out: Kinase Inhibition IC50, JNK1 phosphorylation of ATF2, TR-FRET. Background: Time-resolved FRET reads energy transfer from a long-lived donor to a nearby acceptor.
Sequence of JNK1 (P45983 whole entry): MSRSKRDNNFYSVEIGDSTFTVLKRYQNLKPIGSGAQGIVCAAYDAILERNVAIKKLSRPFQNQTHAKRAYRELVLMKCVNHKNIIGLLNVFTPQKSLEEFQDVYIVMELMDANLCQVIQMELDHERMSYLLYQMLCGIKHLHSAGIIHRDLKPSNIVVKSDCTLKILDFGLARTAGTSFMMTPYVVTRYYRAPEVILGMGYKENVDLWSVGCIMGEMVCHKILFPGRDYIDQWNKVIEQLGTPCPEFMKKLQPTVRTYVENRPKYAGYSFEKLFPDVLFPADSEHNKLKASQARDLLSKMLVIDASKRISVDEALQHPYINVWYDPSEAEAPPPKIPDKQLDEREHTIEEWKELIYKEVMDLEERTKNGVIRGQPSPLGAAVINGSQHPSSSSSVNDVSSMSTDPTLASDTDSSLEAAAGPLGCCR
In another experiment the test system is NONcNZO10/LtJ mice. Nature of the experiment: Glucose tolerance test in type 2 diabetes mouse model. In kind it is in vivo. Conditions: 25 mg/kg i.p. daily, 26-week-old NONcNZO10/LtJ mice, 2 g/kg D-glucose i.p. In outline: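 Male 26-week-old NONcNZO10/LtJ mice, glucose intolerant, received test compound daily by i.p. injection alongside vehicle-treated controls. After a 16 h fast, mice were given D-glucose i.p. Blood was sampled at set time points and glucose read with a hand-held meter. Treated and vehicle groups were compared by two-way ANOVA using all measurements.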

A further experiment concerns the target GST-JNK1 (UniProt P45983 1-427). Nature of the experiment: DELFIA.

Sequence of GST-JNK1 (P45983 whole entry): as above

Turning to `CC(C)CC(NC(=O)C(CC(N)=O)NC(=O)C(CC(C)C)NC(=O)C(NC(=O)C(NC(=O)C1CCCN1C(=O)C(N)CCCNC(=N)N)C(C)O)C(C)O)C(=O)NCC(=O)NCC(=O)NCCCNC(=O)c1ccc(-c2n[nH]c3ccccc23)cc1` (centres unmarked) [compound 9] (H-RPTTLNLGG-X1; configuration not given here), the “improvement of kinase inhibition properties compared with 20” value on JNK1 (9 versus 20, Figure 1e) was “over 100 fold”. The IC50 on JNK1 amounted to 0.0007 µM.

As for “Ac-tdqsrpvqpflnlttprrprpprrrqrrkkrg-OH (Ac-TDQSRPVQPFLNLTTPRRPRPPRRRQRRKKRG-OH; also: lowercase letters in name, meaning not given here) [compound 11]”, in the experiment on NONcNZO10/LtJ mice, the “glucose tolerance / restoring normoglycemia” value is “observed shortcoming”. Moreover, the 50% inhibitory concentration (IC50) in the experiment with JNK1 was more than 50 µM.

In the experiment with GST-JNK1, Ac-RPTTLNL-OH [10 (Ac-RPTTLNL-OH)] yielded an IC50 of 4.5 µM.
